Experimental data from ChEMBL document CHEMBL1255454, “Systematic approach to optimizing specifically targeted antimicrobial peptides against Streptococcus mutans” (2010).
Calls of active or inactive are those of the source. The calls are words filed in the database; no cut-off is given here.

Columns and labels:
Pseudomonas aeruginosa = assay: Antimicrobial activity against Pseudomonas aeruginosa PAK after 16 to 20 hrs by broth microdilution assay; assay type: functional
Outline: (§1)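 Broth microdilution. Twofold peptide dilutions were made in 50% BHI–50% sterile water for oral streptococci and in 1× Mueller-Hinton broth for the other bacteria. First round 500 to 0.97 µg/ml; a second round of 64 to 0.5 µg/ml was run in some cases, reporting its mode. Inoculum ~1 × 10^5 CFU/ml, 37°C for 16–20 h. Read A600; MIC taken as complete inhibition or ≥90% turbidity reduction versus peptide-free control.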

Escherichia coli = assay: Antimicrobial activity against Escherichia coli W3110 after 16 to 20 hrs by broth microdilution assay; assay type: functional; outline: as §1
Streptococcus sanguinis [1] = assay: Antimicrobial activity against Streptococcus sanguinis NY101 after 16 to 20 hrs by broth microdilution assay; assay type: functional; outline: as §1
Streptococcus sobrinus = assay: Antimicrobial activity against Streptococcus sobrinus ATCC 33478 after 16 to 20 hrs by broth microdilution assay; assay type: functional; outline: as §1
Enterococcus faecalis = assay: Antimicrobial activity against Enterococcus faecalis after 16 to 20 hrs by broth microdilution assay; assay type: functional; outline: as §1
Streptococcus mutans [2] = assay: Antimicrobial activity against Streptococcus mutans UA159 after 16 to 20 hrs by broth microdilution assay; assay type: functional; outline: as §1
[3] = Antimicrobial activity against Streptococcus gordonii Challis DL1 after 16 to 20 hrs by broth microdilution assay; assay type: functional, Streptococcus gordonii str. Challis; outline: as §1
Staphylococcus aureus = assay: Antimicrobial activity against methicillin-resistant Staphylococcus aureus after 16 to 20 hrs by broth microdilution assay; assay type: functional
Outline: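 MRSA grown aerobically in BHI at 37°C. Broth microdilution: 2-fold peptide dilutions in 1× Mueller-Hinton broth, first round 500 to 0.97 µg/ml; if activity below 62.5 µg/ml, sometimes a second round at 64 to 0.5 µg/ml, reporting the mode. Inoculum ~1 × 10^5 CFU/ml, 37°C for 16-20 h. A600 read. MIC = lowest concentration giving complete inhibition or ≥90% turbidity reduction versus peptide-free control.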

Streptococcus mitis [4] = assay: Antimicrobial activity against Streptococcus mitis ATCC 903 after 16 to 20 hrs by broth microdilution assay; assay type: functional; outline: as §1
Streptococcus mutans [5] = assay: Antimicrobial activity against Streptococcus mutans UA159 assessed as inhibition of bacterial biofilm formation at 25 uM after 3 mins by fluorescence assay; assay type: functional
Outline: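 S. mutans UA159 overnight culture was diluted 1:5,000 in TH with 1% sucrose and grown as biofilm for 24 h. Biofilms were exposed 3 min at room temperature to 25 µM fluorescein-labelled peptide in HEPES/NaHCO3/NaCl/MgCl2 buffer with 0.1% CTAB, pH 7.4, then washed twice. Green fluorescence images were taken and biofilm-associated green pixels quantified as binding intensity units.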

[6] = tested on: Streptococcus gordonii str. Challis; assay: Antimicrobial activity against Streptococcus gordonii Challis DL1 at 25 ug/ml after 30 mins by time-kill assay; assay type: functional
Outline: (§2)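 Time-kill. Overnight cultures were diluted in BHI to A600 0.08 and treated with peptide at 25 µg/ml for 30 s to 2 h. Aliquots were diluted 1:50 in BHI, held on ice, plated and counted after 24 h as surviving CFU/ml. Three independent experiments, mean with SD; unpaired Student t test.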

Streptococcus mitis [7] = assay: Antimicrobial activity against Streptococcus mitis ATCC 903 at 25 ug/ml after 30 mins by time-kill assay; assay type: functional, organism-based; outline: as §2
Streptococcus sanguinis [8] = assay: Antimicrobial activity against Streptococcus sanguinis NY101 at 25 ug/ml after 30 mins by time-kill assay; assay type: functional, organism-based; outline: as §2
Streptococcus mutans [9] = assay: Antimicrobial activity against Streptococcus mutans UA159 assessed as inhibition of viability of bacterial biofilm at 25 ug/ml treated for 1 min measured after 4 hrs; assay type: functional
Outline: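 S. mutans biofilms were seeded from overnight culture diluted 1:50 in TH broth with 0.5% sucrose, centrifuged, and grown 4 h anaerobically at 37°C. They were exposed to peptide in 1× PBS for about 1 min, washed, and given fresh TH broth without sucrose. Recovery was read as A600 after 4 h anaerobic incubation at 37°C. Three experiments; unpaired t test.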

Streptococcus mutans [10] = assay: Antimicrobial activity against Streptococcus mutans JM11 assessed as inhibition of bacterial biofilm formation at 50 uM after 10 mins; assay type: functional
Outline: (§3)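 Mixed-species biofilms were grown 24 h at 37°C anaerobically in TH with 50% filter-sterilized pooled human saliva and 1% sucrose. Inoculum: S. mutans JM11 at 1 × 10^6 CFU/well plus S. oralis, S. gordonii, S. sanguinis, S. mitis and S. salivarius at 2 × 10^5 CFU/well each. Survivors were plated on TH agar for total streptococci and on TH agar with 800 µg/ml spectinomycin for JM11. Detection limit 100 CFU/ml.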

Streptococcus mutans [11] = assay: Antimicrobial activity against Streptococcus mutans UA159 at 25 ug/ml after 30 mins by time-kill assay; assay type: functional; outline: as §2
Streptococcus sanguinis [12] = assay: Antimicrobial activity against Streptococcus sanguinis assessed as inhibition of bacterial biofilm formation at 50 uM after 10 mins; assay type: functional; outline: as §3
Streptococcus salivarius = assay: Antimicrobial activity against Streptococcus salivarius assessed as inhibition of bacterial biofilm formation at 50 uM after 10 mins; assay type: functional; outline: as §3
Streptococcus mitis [13] = assay: Antimicrobial activity against Streptococcus mitis assessed as inhibition of bacterial biofilm formation at 50 uM after 10 mins; assay type: functional; outline: as §3
Streptococcus oralis = assay: Antimicrobial activity against Streptococcus oralis assessed as inhibition of bacterial biofilm formation at 50 uM after 10 mins; assay type: functional; outline: as §3
Streptococcus gordonii = assay: Antimicrobial activity against Streptococcus gordonii assessed as inhibition of bacterial biofilm formation at 50 uM after 10 mins; assay type: functional; outline: as §3

| Compound | MIC (Pseudomonas aeruginosa) | MIC (Escherichia coli) | MIC (Streptococcus sanguinis [1]) | MIC (Streptococcus sobrinus) | MIC (Enterococcus faecalis) | MIC (Streptococcus mutans [2]) | MIC [3] | MIC (Staphylococcus aureus) | MIC (Streptococcus mitis [4]) | inhibition (Streptococcus mutans [5]) | inhibition (Streptococcus mutans [9]) | other results |
| --- | --- | --- | --- | --- | --- | --- | --- | --- | --- | --- | --- | --- |
| H-WWSYWWTQW-NH2 | > 125 µg/mL | 125 µg/mL | 125 µg/mL | 125 µg/mL | > 125 µg/mL | 125 µg/mL | 125 µg/mL | > 125 µg/mL | 125 µg/mL | Active | – | – |
| H-FIKHFIHRFGGGRWRWRWF-NH2 | 62.5 µg/mL | – | 32 µg/mL | – | – | 8 µg/mL | 32 µg/mL | 32 µg/mL | 32 µg/mL | Active | Active | Activity [6]: Active; Activity (Streptococcus mitis [7]): Active; Activity (Streptococcus sanguinis [8]): Active; inhibition (Streptococcus mutans [10]): Active; Activity (Streptococcus mutans [11]): Active |
| H-FIKHFIHRF-NH2 | > 500 µg/mL | > 500 µg/mL | 125 µg/mL | 125 µg/mL | > 500 µg/mL | 125 µg/mL | > 500 µg/mL | > 500 µg/mL | > 500 µg/mL | Active | – | – |
| H-FHFHLHFSATFIKHFIHRF-NH2 | 125 µg/mL | 125 µg/mL | 62.5 µg/mL | 250 µg/mL | 62.5 µg/mL | 16 µg/mL | – | 125 µg/mL | – | Active | – | – |
| H-RWRWRWF-NH2 | 32 µg/mL | – | 32 µg/mL | – | – | 4 µg/mL | 32 µg/mL | 32 µg/mL | 32 µg/mL | Active | Active | Activity [6]: Active; inhibition (Streptococcus sanguinis [12]): inactive; inhibition (Streptococcus salivarius): inactive; inhibition (Streptococcus mitis [13]): inactive; Activity (Streptococcus mitis [7]): Active; Activity (Streptococcus sanguinis [8]): Active; inhibition (Streptococcus oralis): inactive; Activity (Streptococcus mutans [11]): Active; inhibition (Streptococcus gordonii): inactive |
| N=C(NCCCCCCNC(=N)NC(=N)Nc1ccc(Cl)cc1)NC(=N)Nc1ccc(Cl)cc1 [CHLORHEXIDINE] | – | – | – | – | – | – | – | – | – | – | Active | inhibition at 50 µM (Streptococcus sanguinis [12]): 95%; inhibition at 50 µM (Streptococcus salivarius): 95%; inhibition at 50 µM (Streptococcus mitis [13]): 95%; inhibition at 50 µM (Streptococcus oralis): 95%; inhibition at 50 µM (Streptococcus mutans [10]; JM11, 10 min): 95%; inhibition at 50 µM (Streptococcus gordonii): 95% |
| H-WWQDWWNEW-NH2 | > 500 µg/mL | > 500 µg/mL | > 500 µg/mL | > 500 µg/mL | > 500 µg/mL | > 500 µg/mL | > 500 µg/mL | > 500 µg/mL | > 500 µg/mL | Active | – | – |
| H-LIKHILHRL-NH2 | > 500 µg/mL | > 500 µg/mL | > 500 µg/mL | > 500 µg/mL | > 500 µg/mL | 125 µg/mL | > 500 µg/mL | > 500 µg/mL | > 500 µg/mL | Active | – | – |
| H-FIKHFIHRFSATRWRWRWF-NH2 | 62.5 µg/mL | – | 32 µg/mL | – | – | 8 µg/mL | 32 µg/mL | 125 µg/mL | 16 µg/mL | Active | Active | inhibition (Streptococcus sanguinis [12]): inactive; inhibition (Streptococcus salivarius): inactive; inhibition (Streptococcus mitis [13]): inactive; inhibition (Streptococcus oralis): inactive; inhibition (Streptococcus mutans [10]): Active; inhibition (Streptococcus gordonii): inactive |
